An excerpt weighted towards active compounds, which were near 4.3% of everything screened.
SR-BI uptake up = SR-BI HDL lipid transfer activation. AID 504775. 320,000 tested, 0.096% active. CHO ldlA[mSR-BI] cells, DiI-HDL uptake fluorescence, 3 h; 100 = double the neutral-control signal. activation, % at 12.5 µM;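 active = mean replicate activation of at least 60% and every replicate at or above 60%; inconclusive = mean or all-replicate condition met, but not both; inactive = mean below 60% and not all replicates reaching 60%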;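 also: 0% = median plate neutral-control signal and 100% = twice that signal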
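System: CHO ldlA[mSR-BI] cells / Medium: HEPES-buffered (25 mM, pH 7.4) F12 plus 0.5% BSA / Probe or stimulus: labelled HDL, 10 µg/mL / Doses: single compound concentration, delivered by pin transfer / Schedule: 3 h, 37 °C / Measured by: DiI fluorescence, bottom read / Measure: cell-associated DiI fluorescence as measure of HDL uptake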
SR-BI DiI inh = inhibitors of mouse SR-BI mediated HDL lipid uptake | Q61009 | ldlA[mSR-BI] CHO cells, DiI-HDL uptake fluorescence, 3 h | inhibition, % at 12.5 µM | 320,000 tested, 0.96% active | AID 488896;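 active = mean replicate inhibition of at least 70% and a set share of replicates each scoring 70 or more; inconclusive = meets just one of the two criteria; inactive = fails both criteria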;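 also: 0% = median of neutral control wells and 100% = median of positive control wells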
Target sequence (Q61009 whole entry, looked up): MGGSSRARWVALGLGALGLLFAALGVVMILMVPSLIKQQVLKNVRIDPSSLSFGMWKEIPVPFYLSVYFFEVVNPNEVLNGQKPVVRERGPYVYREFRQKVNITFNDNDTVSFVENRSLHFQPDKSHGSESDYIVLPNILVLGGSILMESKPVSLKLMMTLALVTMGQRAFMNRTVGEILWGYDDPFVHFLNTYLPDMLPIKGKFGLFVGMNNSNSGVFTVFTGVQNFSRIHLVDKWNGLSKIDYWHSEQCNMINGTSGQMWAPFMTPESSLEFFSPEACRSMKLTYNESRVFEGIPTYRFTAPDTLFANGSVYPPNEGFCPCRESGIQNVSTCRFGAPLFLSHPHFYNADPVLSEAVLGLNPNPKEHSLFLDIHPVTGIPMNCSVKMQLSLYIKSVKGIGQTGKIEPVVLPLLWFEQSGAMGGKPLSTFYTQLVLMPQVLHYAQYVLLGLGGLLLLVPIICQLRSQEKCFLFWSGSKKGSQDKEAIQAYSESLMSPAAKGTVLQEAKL
Lipid droplet = hepatic lipid droplet formation modulation. 240,000 tested, 0.4% active. AML12 mouse hepatocytes, oleate lipid droplets, BODIPY imaging. inhibition, % at 6.5 µM. AID 1656;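 active = lipid droplet intensity inhibited by at least 50%, with more than 500 cells counted; inconclusive = wells with under 300 cells, treated as cytotoxic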
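Material – AML12 mouse liver cells · Also added – oleate loading, 100 µM · Compound dosing – 6.5 µM single-point dosing · Times – overnight treatment with compound plus oleate · Measured by – fluorescence imaging, 20x objective, two fields per well · Read-out – percent inhibition of filter-corrected integrated lipid droplet intensity per well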
SMARCA2 act = SMARCA2 function activation, primary screen; MG213 cells, MMTV-luciferase reporter, dexamethasone, overnight; activation, % at 9.1 µM; 370,000 tested, 1% active; in the data active = activation above about 7.8%;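 also: 0% = vehicle wells and 100% = reference activator wells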
AHR act = human AHR activation; 320,000 tested, 2.5% active; P35869; AHR-responsive luciferase reporter cells, luminescence; activation, % at 5 µM; in the data active = activation above about 47%;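 also: 0% = vehicle wells and 100% = reference agonist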
Yeast superoxide = lowers age-related superoxide in aged yeast cells; S. cerevisiae aged cells, superoxide DHE fluorescence; hits give low values; superoxide response (% of plate mean), % at 10 µM; 330,000 tested, 0.18% active;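 active = superoxide response under a set limit, about three screen SD below normal, cut at about 65% in these data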;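 also: yeast aged for seven days with compound at 30 °C before DHE staining; 100% = average MFI of all compound-treated wells on the plate with controls excluded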
Superoxide pick = yeast aging superoxide inhibition, cherry pick confirmation. S. cerevisiae aging, superoxide DHE fluorescence; hits give low values. AID 434994. shares compounds with Yeast superoxide. superoxide response (% of plate), % at 10 µM. 850 tested, 1% active;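 active = superoxide signal below 65% of the plate average of sample wells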;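 also: cells aged with compound for 7 days at 30 degrees C before staining; 100% equals mean DHE fluorescence of all compound wells on the plate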
DHE fluor count = compound alters DHE oxidation or fluorescence in yeast; fluorescence response, % at 10 µM; AID 435000; shares compounds with Yeast superoxide; 850 tested, under 10 active; S. cerevisiae BY4741, flow cytometry; hits give low values;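 active = fluorescence response below 15%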;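 also: percent of the mean fluorescence averaged over all compound wells on the plate; lower means stronger quenching of DHE signal or ROS scavenging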
An asterisk follows results filed as active; ? = inconclusive; · = no result shown.

SMILES | SR-BI uptake up | SR-BI DiI inh | Lipid droplet | SMARCA2 act | AHR act | Yeast superoxide | Superoxide pick | DHE fluor count
COC(=O)CC#C[C@H](C)[C@@H](NS(=O)(=O)c1ccc(C)cc1)C1CCCCC1 | · | · | · | -1 | · | · | · | ·
Oc1ccc(Nc2ncnc3ccccc23)cc1 | 13 | -13 | 1 | -2 | · | 88 | · | ·
Cc1nnsc1C(=O)NNC(=O)c1ccc(C(F)(F)F)cc1 | 2 | -2 | -4 | -3 | 3 | 63* | 111 | 97
O=C(Nc1cccnc1)c1sc(Nc2ccccc2)nc1-c1ccccc1 | -68 | 68 | 16 | -1 | 40 | 88 | · | ·
COC(=O)CC#C[C@H](C)[C@@H](NS(C)(=O)=O)C1CCCCC1 | · | · | · | 3 | · | · | · | ·
O=C(CNC(=O)c1ccccc1)c1ccccc1 | 0 | 0 | · | 7 | -1 | 97 | · | ·
O=C(N[C@@H](Cc1cccnc1)C(=O)N1CCC[C@H]1C(=O)NCCc1ccccc1Cl)c1cccs1 | · | · | · | -1 | · | · | · | ·
Cc1[nH]c2ccccc2c1CC(=O)Nc1ccc(Nc2cccnc2)c(-c2ccc(Oc3ccccc3)cc2)c1 | · | · | · | -5 | · | · | · | ·
CC(=O)NCc1ccc(OCCCN2CCC(C(O)(c3ccccc3)c3ccccc3)CC2)cc1 | · | · | · | -4 | · | · | · | ·
CC(=O)Nc1ccc(S(=O)(=O)N2CCCC2)cc1 | 22 | -22 | -2 | 0 | -2 | 101 | 98 | 115
CCOC(=O)C1=CCN(S(=O)(=O)c2cccc(Cl)c2)C1c1cccc(Br)c1 (configuration not stated) | · | · | · | -4 | · | · | · | ·
Cc1nc2cc(-c3ccc(F)cc3)[nH]n2c(=O)c1C | 1 | -1 | -8 | 2 | 12 | 95 | 108 | 94
CN1CC(=O)Nc2ccc(Br)cc2C1=O | -3 | 3 | -17 | 1 | 2 | 65* | 94 | 98
Cn1c(O)c(N=NC(=O)C2COc3ccccc3O2)c2ccccc21 (configuration not stated) | 9 | -9 | -3 | 2 | 33 | 98 | · | ·
CC(C)n1c(=O)c2c(O)cc(=O)oc2c2ccccc21 | -4 | 4 | · | 1 | 17 | 71 | 87 | 98
O=C(NC(=O)N1CCCC1)c1csnn1 | 6 | -6 | -14 | -1 | 1 | 64* | 99 | 91
Cn1nc(C(F)(F)F)cc1C(=O)Nc1ccc(-c2ccno2)cc1 | · | 35 | -5 | -3 | -3 | 117 | · | ·
CS(=O)(=O)Nc1ccc(-c2nnc3n2CCCCC3)cc1 | 13 | -13 | 4 | -1 | -2 | 112 | · | ·
COC(=O)[C@H]1C[C@@]2(C)c3ccccc3N(C(=O)OC(C)(C)C)[C@H]2N1C(=O)OC(C)(C)C | · | · | · | 2 | · | · | · | ·
Cc1nc(NC(=S)NC(=O)c2ccccc2)sc1C | -6 | 6 | 4 | 6 | 37 | 90 | · | ·
Cc1cc(Oc2ccc(=O)n(C)n2)nc(SCCOc2ccccc2)n1 | 6 | -6 | 23 | -3 | 0 | 15* | 107 | 93
Nc1nc(-c2ccco2)nn1C(=O)c1ccc(Cl)cc1 | 4 | -4 | · | -3 | 2 | 100 | · | ·
CC(C)OC(=O)c1ccc2nc3ccccc3nc2c1 | -12 | 12 | 0 | 5 | 8 | 53* | 83 | 101
COCc1nnc(NC(=O)c2ccc(S(=O)(=O)N3CCCc4ccccc43)cc2)o1 | 13 | -13 | 4 | -2 | -2 | 96 | 102 | 96
COc1ccc(S(=O)(=O)Nc2noc3ccccc23)cc1OC | 18 | -18 | 8 | 2 | -1 | 54* | 83 | 97
SMILES | SR-BI uptake up | SR-BI DiI inh | Lipid droplet | SMARCA2 act | AHR act | Yeast superoxide | Superoxide pick | DHE fluor count
CC1C(=O)NN=C1C(=O)N/N=C\c1ccc(O)cc1O (configuration not stated) | -9 | 9 | -50 | 2 | 4 | 60* | 94 | 94
CCN(CC)S(=O)(=O)c1ccc(N2CCCC2)c(NC(=O)Cc2c(F)cccc2Cl)c1 | -14 | 14 | 5 | -2 | -1 | 100 | 102 | 93
O=S1(=O)c2c(cccc2N2CC[C@H](O)C2)O[C@H]2CCN1C2 | · | · | · | 0 | · | · | · | ·
COc1cc(C(=O)NCCC(=O)NCCCN2CCCCC2C)cc(OC)c1OC (configuration not stated) | 37 | -37 | · | · | 1 | 62* | 123 | 112
CCCCS(=O)(=O)NCC1CCN(C(=O)C(=O)c2cc3ccccc3o2)CC1 | · | · | · | -5 | · | · | · | ·
O=c1oc2cc(OCc3c(F)cccc3Cl)ccc2cc1-c1ccccn1 | 9 | -9 | · | -4 | 15 | 96 | · | ·
CCCC(=O)Nc1ccc2c(c1)c1ccccc1n2CC | -43 | 43 | 4 | 1 | 69* | 80 | 113 | 117
COc1cc2cc(C(=O)Nc3ccc4c(c3)OCCO4)[nH]c2cc1OC | -71 | ? | 3 | -5 | -7 | 88 | · | ·
CCn1c(/C=C/c2ccc(F)cc2)nc2ccccc2c1=O | -30 | 30 | -4 | -2 | 21 | 109 | · | ·
C[C@@H]1/C=C/CC(=O)N2[C@H](CC(=O)N[C@@H]1c1ccccc1)C[C@@H](C)[C@H]2c1ccccc1 | · | · | · | -5 | · | · | · | ·
CC(C)CN(CC(C)C)C(=O)c1ccc2c(c1)NC(=O)C(C)(C)O2 | · | · | · | -3 | · | · | · | ·
CC(C)c1ccc(NC(=O)CN2CCN(c3ccccn3)CC2)cc1 | -7 | 7 | -18 | 0 | 3 | 85 | 89 | 93
OC(CN1CCCCC1)Cn1c2ccccc2c2ccccc21 (configuration not stated) | -6 | 6 | -3 | -1 | 10 | 46* | 95 | 102
Cc1cc(N)ccc1NC(=O)CN1CCCC1 | 14 | -14 | 6 | -1 | 5 | 64* | 91 | 92
O=C(CSc1ccc(-c2ccccn2)nn1)Nc1ccc(F)c(F)c1 | 7 | -7 | -11 | -2 | 8 | 99 | 137 | 115
COc1ccc(-c2c(C(=O)O)nc3ccccc3c2C(=O)O)cc1 | 14 | -14 | -4 | 0 | -1 | 62* | 110 | 99
COc1ccc(N/C(=C\C(=O)c2ccccc2)c2ccccc2)cc1OC | · | · | · | -1 | · | · | · | ·
COC(=O)c1cccc(NC2CC(=O)N(c3ccc(OC)c(OC)c3)C2=O)c1 (configuration not stated) | -8 | 8 | -9 | 5 | -1 | 62* | 97 | 93

Screening data (PubChem BioAssay)
